# Rows were chosen to be rich in hits. Some 2.1% of all compounds tested hit in one or more screens of this group.
# ASAP1 GAP inh = ASAP1 ArfGAP inhibition; ASAP1-stimulated ARF1 GTP hydrolysis, GDP FP detection; 360,000 compounds, 0.19% hits; inhibition, % at 16.5 µM; AID 624377; in the data active = inhibition above about 25%;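 also: 0% = vehicle with enzyme and substrate and 100% = no enzyme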
# A3A deaminase = inhibitors of human APOBEC3A DNA deaminase. AID 493011. P31941. 330,000 compounds, 0.41% hits. recombinant A3A, FAM/TAMRA ssDNA deamination fluorescence. inhibition, % at 20 µM;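 active = at least 40% inhibition at 20 µM here, with at most 30% in a related deaminase screen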;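 also: plate controls were A3A with DMSO for no effect and wells lacking A3A enzyme for full effect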
# Target sequence (P31941 whole entry, looked up): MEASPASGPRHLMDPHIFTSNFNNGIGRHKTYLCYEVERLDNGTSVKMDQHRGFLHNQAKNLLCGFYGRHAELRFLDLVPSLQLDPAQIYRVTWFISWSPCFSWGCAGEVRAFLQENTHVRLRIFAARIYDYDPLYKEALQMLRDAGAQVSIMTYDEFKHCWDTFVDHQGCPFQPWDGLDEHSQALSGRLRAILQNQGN
# C2C12 statin = suppression of simvastatin myotoxicity; C2C12 myotubes + simvastatin, ATP luminescence, 48 h; scaled: DMSO 0, geranylgeraniol control 100; rescue of ATP level, % at 7.49 µM; 330,000 compounds, 0.78% hits; AID 602340;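 active = mean ATP rescue above about 67%, or every replicate alone reaching that limit, limit read from the data, passing the limit was not always enough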;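 also: myotubes were challenged with 10 µM simvastatin during compound exposure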
# ARFGAP1 inh = inhibitors of rat ARFGAP1 | Arfgap1-stimulated ARF1 GTP hydrolysis, GDP FP detection | inhibition, % at 16.5 µM | 360,000 compounds, 0.26% hits | AID 651572;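 active = inhibition above a per-plate limit, mean inhibition of low control wells plus 3 SD, cut at about 25% in these data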;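 also: 0% = DMSO wells with enzyme and 100% = wells lacking Arfgap1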
#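 Material: rat Arfgap1 catalytic domain, aa 1-136; also added: human ARF1(Δ1-17)-GTP substrate; compound dosing: one concentration, 16.5 µM, DMSO 1.26%; incubation: GTP hydrolysis reaction 2 h at 25 °C; measured by: Tracer-displacement fluorescence polarization with EDTA stop, 620/688 nm; evaluation: % inhibition from polarization; repeats: one replicate per compound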
# Mot1-301 SUMO = blocks SUMOylation pathway, rescuing yeast Mot1-301 growth; S. cerevisiae Mot1-301 growth rescue, ATP luminescence, 38.5C; percent above DMSO median, 100 means doubled; growth rescue, % at 18.8 µM; 320,000 compounds, 1% hits;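 active = every valid replicate shows activation above 250% relative to neutral control wells; inactive = the rest, any valid replicate at or below 250%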;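 also: OY570 slx delta 5 strain wells were the positive control but not used for scaling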
# A3G deaminase = blocks human APOBEC3G single-stranded DNA deamination; Q9HC16; recombinant A3G, ssDNA deamination FAM/TAMRA fluorescence; inhibition, % at 20 µM; 330,000 compounds, 0.28% hits;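 active = inhibition of at least 40% at 20 µM, with no more than 30% in the related APOBEC3A deaminase screen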;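 also: plate controls were DMSO wells with A3G for no effect and wells lacking A3G enzyme for full effect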
# Target sequence (Q9HC16 whole entry, looked up): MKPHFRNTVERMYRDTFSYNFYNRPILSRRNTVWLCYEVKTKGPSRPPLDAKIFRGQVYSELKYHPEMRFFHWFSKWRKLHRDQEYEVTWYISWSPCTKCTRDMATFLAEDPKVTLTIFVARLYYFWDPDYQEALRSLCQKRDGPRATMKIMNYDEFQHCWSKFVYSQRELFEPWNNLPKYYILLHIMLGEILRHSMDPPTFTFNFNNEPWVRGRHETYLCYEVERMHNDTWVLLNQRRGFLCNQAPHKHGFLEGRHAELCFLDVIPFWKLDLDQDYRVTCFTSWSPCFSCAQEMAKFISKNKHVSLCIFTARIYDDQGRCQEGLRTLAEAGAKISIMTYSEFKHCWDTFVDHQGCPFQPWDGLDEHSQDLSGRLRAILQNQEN
# The depositor's hits bear a star; · = no result shown; + = active, no number.
SMILES,ASAP1 GAP inh,A3A deaminase,C2C12 statin,ARFGAP1 inh,Mot1-301 SUMO,A3G deaminase
O=C(O)CCSc1ncnc2sc(-c3ccccc3)cc12,0,-2,-7,3,31,-4
Oc1ccc(/C=N/Nc2cc(N3CCCC3)nc(N3CCCC3)n2)cc1,13,-4,-20,28*,0,-8
Cc1cc(C(=O)OCC(=O)Nc2cc(C(F)(F)F)ccc2N2CCOCC2)c(C)o1,11,2,94*,11,3,-1
O=C(c1ccccc1)c1ccc(Cn2cc(CCCO)nn2)cc1,-10,2,150*,6,4,-4
N#CCCCSc1nnc(CSc2nc3ccccc3s2)n1-c1ccccc1,-19,0,103*,4,-16,-3
COc1ccccc1NC(=O)N[C@@H]1CC[C@H](CC(=O)N[C@@H](C)c2ccccc2)O[C@H]1CO,·,·,-2,·,·,·
Cc1cccc(NC(=O)CSCC(=O)Nc2cc(S(=O)(=O)N3CCOCC3)ccc2OC(C)C)c1,0,-1,9,2,200,-10
OCCNCc1cccc(-c2ccccc2)c1O,-15,·,100*,6,·,·
C[C@@H]1CN([C@H](C)CO)C(=O)c2cc(NC(=O)Cn3cnnn3)ccc2O[C@H]1CN(C)C(=O)Nc1cccc2ccccc12,·,·,19,·,·,·
COCC(=O)Nc1ccc2c(c1)OC[C@@H](C)N(Cc1ccccc1F)C[C@@H](C)[C@H](OC)CN(C)C2=O,·,·,21,·,·,·
O=C(CS(=O)(=O)c1ccc(F)cc1)N1CCN(c2ccccc2)CC1,-14,1,·,-6,514*,-6
Cc1ccc(S(=O)(=O)N2CCCSCC2)cc1,6,-2,114*,-7,-25,-5
Cc1cc(C(=O)CN2c3cccc4cccc(c34)S2(=O)=O)c(C)n1C,11,2,-15,11,85,4
COC(=O)C[C@H]1C[C@@H]2c3cc(NC(=O)CC4CC4)ccc3O[C@@H]2[C@H](CO)O1,·,·,1,·,·,·
CCOC(=O)N1CCC(NC(=O)CCC(=O)N2CCOc3ccccc32)CC1,-4,-3,123*,0,·,-5
Cc1ccccc1S(=O)(=O)NCC[C@H]1CC[C@@H](NC(=O)C2CCOCC2)[C@H](CO)O1,·,·,-5,·,·,·
CCn1c(SCC(=O)N2CCCc3ccccc32)nc2c(c1=O)SC(C)C2 (stereo not given),-10,1,-4,-15,-2,-2
CCNC(=O)C[C@@H]1CC[C@H]2[C@@H](COc3ccc(NC(=O)c4ccc(F)cc4)cc3C(=O)N2C)O1,·,·,-22,·,·,·
COc1ccc(S(=O)(=O)Nc2ccc3c(c2)C(=O)N([C@@H](C)CO)C[C@@H](C)[C@H](CN(C)C(=O)Nc2c(C)noc2C)OCCCC[C@H](C)O3)cc1,·,·,89*,·,·,·
CCC/C(=C1/c2ccccc2C(=O)N1c1ccccc1)c1ccc2c(c1)OCCO2,12,0,115*,3,6,-1
COc1cccc(C(CC(=O)NCc2ccco2)NS(=O)(=O)c2ccc(C)cc2)c1OC (stereo not given),8,-1,100*,13,-9,-2
O=C(C[C@@H]1CC[C@H]2[C@@H](COC[C@@H](O)CN2CC2CCOCC2)O1)NCC1CCCCC1,·,·,2,·,·,·
COc1ccc(CN(C)C(=O)C23CC4CC(CC(C4)C2)C3)c(OC)c1,-5,1,-3,2,328*,-10
CCCCNc1oc(-c2cccs2)nc1S(=O)(=O)c1ccccc1,-1,1,131*,-2,-4,-1
COC(=O)CCC(=O)NNC(=O)c1ccc(Br)cc1,12,-6,101*,-2,-41,-7
SMILES,ASAP1 GAP inh,A3A deaminase,C2C12 statin,ARFGAP1 inh,Mot1-301 SUMO,A3G deaminase
O=C(N[C@@H]1C=C[C@H](CC(=O)N2CCCCC2)O[C@H]1CO)c1ccc2c(c1)OCO2,·,·,1,·,·,·
CCCn1c(SCC(=O)c2ccc(OC)c(OC)c2)nc2c1c(=O)n(C)c(=O)n2C,-3,-2,130*,11,21,-5
C[C@@H]1CN([C@@H](C)CO)C(=O)c2cccc(NC(=O)C3CCCCC3)c2O[C@H]1CN(C)Cc1ccccc1,·,·,-22,·,·,·
Cc1c(C(=O)N2CCc3ccccc32)oc2c1C(=O)CC(C)(C)C2,-7,·,112*,3,·,·
Cc1ccc(C)c(OCC(O)CN2CCC(C)CC2)c1C (stereo not given),2,-2,111*,13,7,-1
O=C(O)c1cn(Cc2cccnc2)c(=O)c2ccccc12,·,-1,·,·,-16,-5
CCCN(CCC)C(=O)Cn1c(=O)n(CCCCC(=O)NC2CCCC2)c(=O)c2ccccc21,12,-4,97*,-9,70,-8
CCOc1cccc(/C=N/N2C(C)CCCC2C)c1O (stereo not given),3,0,-2,0,10,0
CC(C)(C)OC(=O)NCCCCCNC(=O)c1[nH]cnc1C(=O)N[C@@H](Cc1ccccc1)C(=O)OCc1ccccc1,3,1,132*,4,103,-5
COc1ccc2[nH]c(=O)c(CN(CCc3ccccc3)C(C)=O)cc2c1,-16,4,114*,18,-13,25
O=C(NCCC1=CCCCC1)C1COc2ccccc2O1 (stereo not given),5,0,146*,1,226,-3
C/C=C/c1ccc([C@H]2[C@@H](CNC(=O)CC3CC3)N(C(C)=O)[C@H]2CO)cc1,·,·,6,·,·,·
NC(=O)CC[C@@H]1NC(=O)[C@H](CO)NC(=O)c2cc([N+](=O)[O-])cc(I)c2NCCCC[C@@H](C(N)=O)NC(=O)[C@H](Cc2ccc(O)cc2)NC1=O,·,2,·,·,-16,-11
Cc1cccc(Cc2c(C)nc3c(C(=O)NCc4ccco4)cnn3c2C)c1,9,4,107*,3,-2,4
COc1ccc(NC(=O)Nc2cccc3c2O[C@@H](CN(C)C(=O)Nc2cccc4ccccc24)[C@H](C)CN([C@H](C)CO)C3=O)cc1,·,·,98*,·,·,·
C[C@H](O)C#Cc1cnc2c(c1)C(=O)N([C@H](C)CO)C[C@@H](C)[C@H](CN(C)C(=O)Cc1ccncc1)O2,·,·,4,·,·,·
C/C=C/c1ccc2c(c1)O[C@@H](CN(C)C(=O)C1CCC1)[C@@H](C)CN([C@@H](C)CO)S2(=O)=O,·,·,15,·,·,·
CCN(CC)S(=O)(=O)c1ccc(N2CCOCC2)c(NC(=O)COc2ccccc2C)c1,2,-3,-12,8,2,-10
CC(=O)C1=C(C)NC(SCc2cccc([N+](=O)[O-])c2)=C(C#N)C1c1ccco1 (stereo not given),-10,4,143*,-1,81,-5
Cc1cc(NC(=O)COC(=O)C2CCN(C(=O)c3ccc(Cl)cc3)CC2)no1,3,2,111*,6,15,1
COc1cc(C(CCN2CCCCC2)c2c(OC)cc(OC)c3c(-c4ccccc4)cc(=O)oc23)cc(OC)c1OC (stereo not given),-5,-3,·,5,-17,-9
COc1cc(/C(C#N)=C/c2ccccc2)c([N+](=O)[O-])cc1OC,-3,2,84*,-2,3,5
Cc1ccc(Sc2c([N+](=O)[O-])c(=O)n(C)c3ccccc23)cc1,2,3,90*,15,19,-3
